Measured values published in ChEMBL document CHEMBL1143723, “Antiproliferative cardenolides of an Elaeodendron sp. from the Madagascar rain forest(1)” (J Nat Prod, 2007).

Columns and labels:
Format in all cases: functional, cell-based
[1] = test system: A2780; experiment: Antiproliferative activity against human A2780 cells
[2] = test system: MDA-MB-435; experiment: Antiproliferative activity against human MDA-MB-435 cells
Outline: (§1)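 Cultured human cancer lines (MDA-MB-435 breast, HT-29 colon, H522-T1 non-small cell, U937 histiocytic lymphoma) were exposed to compound, and growth was read by luminescence. The method follows an earlier report, with luminescence measured on a multilabel reader.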

[3] = test system: HT-29; experiment: Antiproliferative activity against human HT29 cells; outline: as §1
[4] = Antiproliferative activity against human H522T1 cells; conditions: H522-T1; outline: as §1
[5] = test system: U-937; experiment: Antiproliferative activity against human U937 cells; outline: as §1

SMILES	IC50 [1]	IC50 [2]	IC50 [3]	IC50 [4]	IC50 [5]
CO[C@H]1CCO[C@@H](O[C@@H]2C=C3CC[C@@H]4[C@H](CC[C@]5(C)[C@@H](C6=CC(=O)OC6)CC[C@]45O)[C@@]3(C)C[C@H]2O)[C@H]1O	2500 nM	–	–	–	–
CO[C@@H]1CCO[C@H]2O[C@@H]3C=C4CC[C@@H]5[C@H](CC[C@]6(C)[C@@H](C7=CC(=O)OC7)[C@@H](OC(C)=O)C[C@]56O)[C@@]4(C)C[C@H]3O[C@]21O [ELAEODENDROSIDE G]	100 nM	–	–	–	–
CO[C@H]1CCO[C@H]2O[C@@H]3C=C4CC[C@@H]5[C@H](CC[C@]6(C)[C@@H](C7=CC(=O)OC7)[C@@H](OC(C)=O)C[C@]56O)[C@@]4(C)C[C@H]3O[C@]21O [ELAEODENDROSIDE F]	190 nM	–	–	–	–
CO[C@H]1CCO[C@H]2O[C@@H]3C=C4CC[C@@H]5[C@H](CC[C@]6(C)[C@@H](C7=CC(=O)OC7)CC[C@]56O)[C@@]4(C)C[C@H]3O[C@]21O [ELAEODENDROSIDE B]	19 nM	150 nM	80 nM	80 nM	50 nM
CO[C@H]1CCO[C@@H](O[C@@H]2C=C3CC[C@@H]4[C@H](CC(=O)[C@]5(C)[C@@H](C6=CC(=O)OC6)CC[C@]45O)[C@@]3(C)C[C@H]2O)[C@H]1O [ELAEODENDROSIDE U]	30000 nM	–	–	–	–
CO[C@@H]1C[C@@H](C)O[C@H]2O[C@@H]3C=C4CC[C@@H]5[C@H](CC[C@]6(C)[C@@H](C7=CC(=O)OC7)[C@@H](OC(C)=O)C[C@]56O)[C@@]4(C)C[C@H]3O[C@]21O [ELAEODENDROSIDE T]	85 nM	370 nM	180 nM	180 nM	150 nM
